# Measured values gathered from unrelated publications.
# Protocols differ between the studies behind these lines.
# Target: MAP kinase-interacting serine/threonine-protein kinase 1 (MKNK1, Homo sapiens, UniProt Q9BUB5)
SMILES,observed,technique,tested at,remaining binding [%]
CC(=O)N1CCC(c2ccc(C(=O)NC(=N)N)cc2C(F)(F)F)CC1,cell-free assay,competition with immobilised ligand,1 µM,100
COc1cnc(Nc2cccc(S(N)(=O)=O)c2)nc1N1CCN(c2ccccc2)CC1,binding,competition with immobilised ligand,1 µM,83
COc1cc(-c2cn(C3CCc4c(F)cccc4N(CC(F)(F)F)C3=O)nn2)ccc1-n1cnc(C)c1 (centres unmarked),cell-free assay,competition with immobilised ligand,1 µM,87
CN(c1nccc(-c2cnn3ncccc23)n1)C1CC1,binding,,1 µM,98
C[C@@H]1CN(c2ccc3ncc(-c4ccc5[nH]nc(C6CC6)c5c4)n3n2)C[C@H](C)O1,binding,competition with immobilised ligand,0.5 µM,94
c1cncc(-c2cccc(Nc3nccc(NC4CCCCC4)n3)c2)c1,binding,competition with immobilised ligand,10 µM,89
CC1CCCN1c1nccc(-c2cnn3ncccc23)n1 (centres unmarked),binding,,1 µM,89
C=CC(=O)N1CCC(C(=O)NCC(=O)N2CCN(c3nc(-c4cnc(N)nc4C(F)F)nc(N4CCOCC4)n3)CC2)CC1,binding,competition with immobilised ligand,1 µM,83
CO[C@@H](C)c1c(Nc2ccc([C@H](N(C)C(=O)C3CCS(=O)(=O)CC3)C(F)(F)F)cc2)cnc2cc(Cl)nn12,cell-free assay,competition with immobilised ligand,1 µM,100
CC(C)(C)c1ccc(-c2nc(CBr)nn2-c2cccc(O)c2)cc1,cell-free assay,competition with immobilised ligand,10 µM,57
O=C(Nc1c[nH]nc1C(=O)NC1CCNCC1)c1cc(F)cc(F)c1,binding,competition with immobilised ligand,1 µM,100
O=C(c1ccc(Nc2nccc(-c3cc4ccccc4s3)n2)cc1)N1CCC(N2CCCC2)CC1,binding,competition with immobilised ligand,1 µM,18
N[C@@H]1CCN(c2nccc(-c3cnn4ncccc34)n2)C1,binding,,1 µM,68
Cc1cc(C)c(-n2ccn3nc(-c4cccnc4)cc23)cc1NC(=O)c1cc(C#N)cc(S(F)(F)(F)(F)F)c1,cell-free assay,competition with immobilised ligand,0.1 µM,83.8
C[C@@H]1CCN(c2nccc(-c3cnn4ncccc34)n2)C1,binding,,1 µM,74
CSc1cccnc1N1CCN(Cc2nc3ccccc3[nH]2)CC1,cell-free assay,competition with immobilised ligand,1 µM,98
O=C(c1ccc(Nc2ncc(Cl)c(-c3ccc(Cl)s3)n2)cc1)N1CCC(N2CCCC2)CC1,binding,competition with immobilised ligand,1 µM,45
